The nature of data set [1]: Effect on MBP83-99 peptide-induced SJL/J mouse spleen cells proliferation assessed as [3H]thymidine incorporation after 6 days. Format: tissue-based. The settings on record: 144 h. The gist of the method:
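Spleen cells taken 28 days after immunization of female 6-8 week SJL/J mice with native MBP83-99 in CFA. 1 × 10^5 cells/well were cultured 1-6 days at 37 °C with recall peptide (10 µg/ml); cells alone served as background. 1 µCi [3H]thymidine was added per well, 6 h before harvest, one plate per day. Reported as mean cpm of triplicate wells, three mice per group.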
On the technique in general: Uptake of a labelled nucleoside into DNA is a usual measure of proliferation.

The next data set deals with spleen. The data set is described as follows: Increase in MBP83-99 peptide-induced IL4 production in SJL/J mouse spleen cells assessed per 0.5 million cells after 24 hrs by ELISpot analysis. Format: functional, cell-based. The procedure, abridged: (§1)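 Female SJL/J mice immunized with peptide in CFA or with peptide conjugated to reduced mannan (50 µg intradermal, days 0 and 14). Spleens taken at day 28. 5 × 10^5 cells/well were incubated 24 h at 37 °C with 10 µg/mL recall peptide on anti-IL-4-coated plates, then developed with biotin anti-IL-4, streptavidin-ALP and a colorimetric substrate. Triplicate wells. Reported as SFU/0.5 million cells minus cells-alone background.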

Data set [2] in a line: Induction of IL4 production in SJL/J mouse spleen cells assessed as spot forming unit per 0.5 million cells by ELISpot analysis. Format: functional. The gist of the method:
as §1

Active and inactive are the calls of the source. No cut-off for these calls is given here. Where a SMILES comes first, the peptide text is derived from it.

On to `CC[C@H](C)[C@H](NC(=O)[C@H](CC(N)=O)NC(=O)[C@H](CCCCN)NC(=O)[C@H](Cc1ccccc1)NC(=O)[C@H](Cc1ccccc1)NC(=O)[C@H](Cc1c[nH]cn1)NC(=O)[C@@H](NC(=O)[C@@H](NC(=O)[C@@H]1CCCN1C(=O)[C@H](CC(N)=O)NC(=O)[C@@H](N)CCC(=O)O)C(C)C)C(C)C)C(=O)N[C@H](C(=O)N[C@H](C(=O)N1CCC[C@H]1C(=O)N[C@@H](CCCNC(=N)N)C(=O)N[C@H](C(=O)N1CCC[C@H]1C(=O)O)[C@@H](C)O)[C@@H](C)O)C(C)C`, for which the result in data set [1] was Active.

For `CC[C@H](C)[C@H](NC(=O)[C@H](CC(N)=O)NC(=O)[C@H](CCCCN)NC(=O)[C@H](Cc1ccccc1)NC(=O)[C@H](Cc1ccccc1)NC(=O)[C@H](Cc1cnc[nH]1)NC(=O)[C@@H](NC(=O)[C@@H](NC(=O)[C@@H]1CCCN1C(=O)[C@H](CC(N)=O)NC(=O)[C@@H](N)CCC(=O)O)C(C)C)C(C)C)C(=O)N[C@H](C(=O)N[C@H](C(=O)N1CCC[C@H]1C(=O)N[C@@H](CCCNC(=N)N)C(=O)N[C@H](C(=O)N1CCC[C@H]1C(=O)O)[C@@H](C)O)[C@@H](C)O)C(C)C`, in the data set on spleen, the result was inactive.

As to `CC[C@H](C)[C@@H]1NC(=O)[C@H](CC(N)=O)NC(=O)[C@H](C)NC(=O)[C@H](Cc2ccccc2)NC(=O)[C@H](Cc2ccccc2)NC(=O)[C@H](Cc2cnc[nH]2)NC(=O)[C@H](C(C)C)NC(=O)[C@H](C(C)C)NC(=O)[C@@H]2CCCN2C(=O)[C@H](CC(N)=O)NC(=O)[C@H](CCC(=O)O)NC(=O)[C@@H]2CCCN2C(=O)[C@H]([C@@H](C)O)NC(=O)[C@H](CCCNC(=N)N)NC(=O)[C@@H]2CCCN2C(=O)[C@H]([C@@H](C)O)NC(=O)[C@H](C(C)C)NC1=O` (cyclo(ANIVTPRTPENPVVHFF)), in data set [2], the Activity was determined as 70.

For the compound H-ENPVVHFFANIVTPRTP-OH, the Activity in data set [2] was 600. Besides, the outcome in the data set on spleen was inactive.
